Laboratory results taken from ChEMBL document CHEMBL4261527, “Benzylsulfanyl benzo-heterocycle amides and hydrazones as new agents against drug-susceptible and resistant Mycobacterium tuberculosis” (Medchemcomm, 2017).
Values after ≈ are worked out from the molar mass of the structure shown.

How the values were obtained:
[1] = test system: Mycobacterium tuberculosis; test: Antimycobacterial activity against Mycobacterium tuberculosis H37Rv ATCC 27294 measured after 7 days by microplate alamar blue assay; format: functional; conditions: H37Rv ATCC 27294, 168 h
Procedure, shortened: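 Mtb H37Rv (ATCC 27294) grown in Middlebrook 7H12 broth; MIC read by Microplate Alamar Blue Assay (MABA).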

[2] = test system: Mycobacterium tuberculosis; test: Antimycobacterial activity against drug-susceptible Mycobacterium tuberculosis clinical isolate; format: functional
Procedure, shortened: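 Clinical isolates coded 960 (drug-susceptible), 330 (MDR) and 431 (XDR); MIC reported in μM.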

[3] = test system: Mycobacterium tuberculosis; test: Antimycobacterial activity against p-aminosalicyclic acid-resistant Mycobacterium tuberculosis ATCC 35821 by resazurin dye based fluorimetric method; format: functional
[4] = Cytotoxicity against African green monkey Vero cells assessed as cell viability at 0.01 ug/ml after 72 hrs by CCK8 assay (reference value: 100%); format: cell-based; conditions: chlorocebus sabaeus, read-out: Activity
Procedure, shortened: (§1)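 Vero cells exposed to 0.01–20 μg/mL compound; vehicle control 0.625% DMSO set as 100%. Result given as percent cell viability.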

[5] = Cytotoxicity against African green monkey Vero cells assessed as cell viability at 0.02 ug/ml after 72 hrs by CCK8 assay (reference value: 100%); format: cell-based; conditions: chlorocebus sabaeus, read-out: Activity; procedure, shortened: as §1
[6] = Cytotoxicity against African green monkey Vero cells assessed as cell viability at 0.039 ug/ml after 72 hrs by CCK8 assay (reference value: 100%); format: cell-based; conditions: chlorocebus sabaeus, read-out: Activity; procedure, shortened: as §1
[7] = Cytotoxicity against African green monkey Vero cells assessed as cell viability at 0.078 ug/ml after 72 hrs by CCK8 assay (reference value: 100%); format: cell-based; conditions: chlorocebus sabaeus, read-out: Activity; procedure, shortened: as §1
[8] = Cytotoxicity against African green monkey Vero cells assessed as cell viability at 0.156 ug/ml after 72 hrs by CCK8 assay (reference value: 100%); format: cell-based; conditions: chlorocebus sabaeus, read-out: Activity; procedure, shortened: as §1
[9] = Cytotoxicity against African green monkey Vero cells assessed as cell viability at 0.312 ug/ml after 72 hrs by CCK8 assay (reference value: 100%); format: cell-based; conditions: chlorocebus sabaeus, read-out: Activity; procedure, shortened: as §1
[10] = Cytotoxicity against African green monkey Vero cells assessed as cell viability at 0.625 ug/ml after 72 hrs by CCK8 assay (reference value: 100%); format: cell-based; conditions: chlorocebus sabaeus, read-out: Activity; procedure, shortened: as §1
[11] = Cytotoxicity against African green monkey Vero cells assessed as cell viability at 1.25 ug/ml after 72 hrs by CCK8 assay (reference value: 100%); format: cell-based; conditions: chlorocebus sabaeus, read-out: Activity; procedure, shortened: as §1
[12] = Cytotoxicity against African green monkey Vero cells assessed as cell viability at 2.5 ug/ml after 72 hrs by CCK8 assay (reference value: 100%); format: cell-based; conditions: chlorocebus sabaeus, read-out: Activity; procedure, shortened: as §1
[13] = Cytotoxicity against African green monkey Vero cells assessed as cell viability at 5 ug/ml after 72 hrs by CCK8 assay (reference value: 100%); format: cell-based; conditions: chlorocebus sabaeus, read-out: Activity; procedure, shortened: as §1
[14] = Cytotoxicity against African green monkey Vero cells assessed as cell viability at 10 ug/ml after 72 hrs by CCK8 assay (reference value: 100%); format: cell-based; conditions: chlorocebus sabaeus, read-out: Activity; procedure, shortened: as §1
[15] = Cytotoxicity against African green monkey Vero cells assessed as cell viability at 20 ug/ml after 72 hrs by CCK8 assay (reference value: 100%); format: cell-based; conditions: chlorocebus sabaeus, read-out: Activity; procedure, shortened: as §1
[16] = Stability in human liver microsomes assessed as parent compound remaining after 15 mins by LC-MS/MS analysis; format: ADME, microsome; conditions: read-out: Stability
Procedure, shortened: (§2)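 Compound incubated with human liver microsomes; percent remaining measured at 15, 30 and 60 min, relative to the amount at 0 min taken as 100%.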

[17] = Stability in human liver microsomes assessed as parent compound remaining after 30 mins by LC-MS/MS analysis; format: ADME, microsome; conditions: read-out: Stability; procedure, shortened: as §2
[18] = Stability in human liver microsomes assessed as parent compound remaining after 60 mins by LC-MS/MS analysis; format: ADME, microsome; conditions: read-out: Stability; procedure, shortened: as §2

`O=C(N/N=C/c1ccc(CSc2nc3ccccc3o2)cc1)c1ccncc1` showed an MIC [1] of 0.24 µM (≈ 0.0932 µg/mL), an MIC [2] of 0.2 µM (≈ 0.0777 µg/mL) and an MIC [3] of 0.312 µg/mL (≈ 0.803 µM). It also gave a viability at 72 h, 0.01 ug/ml [4] of 127%, a viability at 72 h, 0.02 ug/ml [5] of 127% and a viability at 72 h, 0.039 ug/ml [6] of 127%. For the same compound, the viability at 72 h, 0.078 ug/ml [7] was 119%, the viability at 72 h, 0.156 ug/ml [8] was 122% and the viability at 72 h, 0.312 ug/ml [9] was 120%. For the same compound, the viability at 72 h, 0.625 ug/ml [10] was 118%, the viability at 72 h, 1.25 ug/ml [11] was 123% and the viability at 72 h, 2.5 ug/ml [12] was 123%. It also gave a viability at 72 h, 5 ug/ml [13] of 123%, a viability at 72 h, 10 ug/ml [14] of 130% and a viability at 72 h, 20 ug/ml [15] of 109%. The remaining at 0.25 h [16] was 90.1%, the remaining at 0.5 h [17] was 76.5% and the remaining at 1 h [18] was 66.6%.
For `O=C(NCc1ccc(CSc2nc3ccccc3s2)cc1)c1ccncc1`, the MIC [1] was > 128 µM.
For `O=C(NCc1ccc(CSc2nc3ccccc3o2)cc1)c1cccnc1`, the MIC [1] was 58.2 µM (≈ 21.9 µg/mL).
`O=C(N/N=C/c1ccc(CSc2nc3ccccc3o2)cc1)c1cccnc1` showed an MIC [1] of 24.8 µM (≈ 9.63 µg/mL).
With `O=C(NCc1ccc(CSc2nc3ccccc3[nH]2)cc1)c1cccnc1` the MIC [1] was 60.3 µM (≈ 22.6 µg/mL).
With `O=C(N/N=C/c1ccc(CSc2nc3ccccc3[nH]2)cc1)c1ccncc1` the MIC [1] was 0.23 µM (≈ 0.0891 µg/mL), the MIC [2] was 0.2 µM (≈ 0.0775 µg/mL) and the MIC [3] was 0.312 µg/mL (≈ 0.805 µM). For the same compound, the viability at 72 h, 0.01 ug/ml [4] was 119%, the viability at 72 h, 0.02 ug/ml [5] was 116% and the viability at 72 h, 0.039 ug/ml [6] was 115%. The viability at 72 h, 0.078 ug/ml [7] was 116%, the viability at 72 h, 0.156 ug/ml [8] was 115% and the viability at 72 h, 0.312 ug/ml [9] was 111%. For the same compound, the viability at 72 h, 0.625 ug/ml [10] was 112%, the viability at 72 h, 1.25 ug/ml [11] was 119% and the viability at 72 h, 2.5 ug/ml [12] was 114%. The viability at 72 h, 5 ug/ml [13] was 113%, the viability at 72 h, 10 ug/ml [14] was 107% and the viability at 72 h, 20 ug/ml [15] was 107%. It also gave a remaining at 0.25 h [16] of 76.5%, a remaining at 0.5 h [17] of 62% and a remaining at 1 h [18] of 44.6%.
For `O=C(NCc1ccc(CSc2nc3ccccc3o2)cc1)c1ccncc1`, the MIC [1] was 0.9 µM (≈ 0.338 µg/mL) and the MIC [2] was 16 µM (≈ 6.01 µg/mL).
With `O=C(NCc1ccc(CSc2nc3ccccc3s2)cc1)c1cccnc1` the MIC [1] was > 128 µM.
In the case of `O=C(N/N=C/c1ccc(CSc2nc3ccccc3s2)cc1)c1ccncc1`, the MIC [1] is reported as 0.24 µM (≈ 0.0971 µg/mL), the MIC [2] is reported as 0.2 µM (≈ 0.0809 µg/mL) and the MIC [3] is reported as 0.625 µg/mL (≈ 1.55 µM). The viability at 72 h, 0.01 ug/ml [4] was 97%, the viability at 72 h, 0.02 ug/ml [5] was 103% and the viability at 72 h, 0.039 ug/ml [6] was 99%. For the same compound, the viability at 72 h, 0.078 ug/ml [7] was 99%, the viability at 72 h, 0.156 ug/ml [8] was 97% and the viability at 72 h, 0.312 ug/ml [9] was 98%. It also gave a viability at 72 h, 0.625 ug/ml [10] of 94%, a viability at 72 h, 1.25 ug/ml [11] of 103% and a viability at 72 h, 2.5 ug/ml [12] of 101%. It also gave a viability at 72 h, 5 ug/ml [13] of 103%, a viability at 72 h, 10 ug/ml [14] of 96% and a viability at 72 h, 20 ug/ml [15] of 91%. It also gave a remaining at 0.25 h [16] of 76.3%, a remaining at 0.5 h [17] of 57.2% and a remaining at 1 h [18] of 34%.
`O=C(N/N=C/c1ccc(CSc2nc3ccccc3[nH]2)cc1)c1cccnc1` showed an MIC [1] of 114 µM (≈ 44.3 µg/mL).
In the case of `O=C(N/N=C/c1ccc(CSc2nc3ccccc3s2)cc1)c1cccnc1`, the MIC [1] is reported as > 128 µM.
With `O=C(NCc1ccc(CSc2nc3ccccc3[nH]2)cc1)c1ccncc1` the MIC [1] was 120 µM (≈ 45.1 µg/mL).
For `COc1cc(/C=N/NC(=O)c2ccncc2)ccc1O` [FTIVAZIDE], the MIC [2] was 0.25 µM (≈ 0.0678 µg/mL), the MIC [3] was 0.312 µg/mL (≈ 1.15 µM) and the viability at 72 h, 0.01 ug/ml [4] was 95%. For the same compound, the viability at 72 h, 0.02 ug/ml [5] was 105%, the viability at 72 h, 0.078 ug/ml [7] was 114% and the viability at 72 h, 0.156 ug/ml [8] was 96%. For the same compound, the viability at 72 h, 0.312 ug/ml [9] was 103%, the viability at 72 h, 0.625 ug/ml [10] was 100% and the viability at 72 h, 1.25 ug/ml [11] was 105%. The viability at 72 h, 2.5 ug/ml [12] was 110%, the viability at 72 h, 5 ug/ml [13] was 100% and the viability at 72 h, 10 ug/ml [14] was 95%. For the same compound, the viability at 72 h, 20 ug/ml [15] was 90%.
Compound `NNC(=O)c1ccncc1` [ISONIAZID] has an MIC [1] of 0.81 µM (≈ 0.111 µg/mL) and an MIC [2] of 0.5 µM (≈ 0.0686 µg/mL).
`COc1c(N2C[C@@H]3CCCN[C@@H]3C2)c(F)cc2c(=O)c(C(=O)O)cn(C3CC3)c12` [MOXIFLOXACIN] showed an MIC [1] of 0.5 µM (≈ 0.201 µg/mL).
For `O=[N+]([O-])c1cn2c(n1)OC[C@@H](OCc1ccc(OC(F)(F)F)cc1)C2` [PRETOMANID], the MIC [1] was 0.44 µM (≈ 0.158 µg/mL).
With `CO[C@H]1/C=C/O[C@@]2(C)Oc3c(C)c(O)c4c(O)c(c(/C=N/N5CCN(C)CC5)c(O)c4c3C2=O)NC(=O)/C(C)=C\C=C\[C@H](C)[C@H](O)[C@@H](C)[C@@H](O)[C@@H](C)[C@H](OC(C)=O)[C@@H]1C` [RIFAMPIN] the MIC [1] was 0.08 µM (≈ 0.0658 µg/mL) and the MIC [2] was 0.07 µM (≈ 0.0576 µg/mL).
`CN[C@@H]1[C@H](O[C@H]2[C@H](O[C@H]3[C@H](O)[C@@H](O)[C@H](N=C(N)N)[C@@H](O)[C@@H]3N=C(N)N)O[C@@H](C)[C@]2(O)C=O)O[C@@H](CO)[C@H](O)[C@H]1O` [STREPTOMYCIN] gave an MIC [1] of 0.48 µM (≈ 0.279 µg/mL).
